The structures appear in SMILES notation.

The target in assay [1] is T1, Phosphodiesterase 4 (Homo sapiens, UniProt P27815+Q08499+Q07343+Q08493). Put plainly: Binding affinity at Phosphodiesterase 4 by measuring displacement of (+/-)-[3H]- Rolipram to guinea pig brain membranes. The class given is tissue-based, Cavia porcellus. The note with it: target entry is the homologue from another species. The method, boiled down:
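Guinea pig brain membranes (amount equal to 500 μg brain tissue per sample) incubated with 2 nM (±)-[3H]rolipram (24.7 Ci/mmol).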

The target of assay [2] is T1, Phosphodiesterase 4. Put plainly: Concentration to inhibit 50% of Phosphodiesterase 4 (PDE-4) from guinea pig macrophages. The format is protein assay, Cavia porcellus. The note with it: target entry is the homologue from another species. In outline:
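Enzyme source: homogenate of guinea pig peritoneal macrophages, Percoll-purified and adherence-selected, from Dunkin Hartley animals pretreated with horse serum. Two-step radioisotopic hydrolysis assay with 1 μM cAMP substrate in 20 mM Tris-HCl pH 8.0, 10 mM MgCl2, 4 mM 2-mercaptoethanol, 0.2 mM EGTA, 0.05 mg/mL BSA.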

The test system of assay [3] is Canis familiaris. Put plainly: Emetic effect in dogs at 3 mg/kg intravenous dose, 0 of 4 animals affected. The format is functional, Canis lupus familiaris.
Assay [4] in a line: (§1) Inhibition of tumor necrosis factor alpha (TNF-alpha) release in murine endotoxemia model after peroral administration. In outline: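 Male Balb/c mice, 20–25 g, were dosed orally in 0.25% methylcellulose/0.2% Tween-20 in water 4 h before an ip challenge with E. coli 055:B5 LPS at 30 μg/mouse. ED50 was taken from dose–response curves, n = 6 animals/group.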
Another assay concerns PBMC. Put plainly: Inhibition of TNF-alpha release from LPS-stimulated human mononuclear cells. The class given is functional, cell-based.
The nature of assay [5]: Inhibition of tumor necrosis factor alpha (TNF-alpha) release in murine endotoxemia model after peroral administration at 30 mg/kg. Further details: dose 30 mg/kg. The class given is organism-based.
The test system of assay [6] is Canis familiaris. The assay is described as follows: Emetic effect in dogs at 0.7 mg/kg intravenous dose, 0 of 4 animals affected. The class given is functional, Canis lupus familiaris. The method, boiled down:
(§2)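 Male and female beagles, 1–2 years old, 8–10 kg, food withheld the morning of testing. Compound in 100% DMSO given as a slow iv bolus into the cephalic vein over 30 s at 0.03 mL/kg. Dogs observed for up to 2 h or until emesis occurred. Usually 4 dogs (2 male, 2 female) per test.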

For assay [7], the system named is Canis familiaris. Put plainly: Emetic effect in dogs at 1 mg/kg intravenous dose, 0 of 4 animals affected. The class given is functional, Canis lupus familiaris. The method, boiled down: as §2
Assay [8] can be described thus: Inhibition of tumor necrosis factor alpha (TNF-alpha) release in murine endotoxemia model. In outline: (§3)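 Male Balb/c mice, 20–25 g, dosed orally in 0.25% methylcellulose/0.2% Tween-20 in water 4 h before ip challenge with E. coli 055:B5 LPS at 30 μg/mouse. Serum TNF-α measured by ELISA. ED50 taken from dose–response curves, n = 6 mice/group.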
For assay [9], the system named is Canis familiaris. The assay is described as follows: Emetic effect in dogs at 0.01 mg/kg intravenous dose, 1 of 2 animals affected. The format is functional, Canis lupus familiaris. In outline:
as §2

Assay [10] deals with Canis familiaris. The assay is described as follows: Emetic effect in dogs at 0.03 mg/kg intravenous dose, 2 of 2 animals affected. The format is functional, Canis lupus familiaris. The method, boiled down:
as §2

For assay [11], the system named is Canis familiaris. The assay is described as follows: Emetic effect in dogs at 0.2 mg/kg intravenous dose, 2 of 2 animals affected. The format is functional, Canis lupus familiaris. The method, boiled down:
as §2

A short description of assay [12]: as §1. In outline: as §3
The source holds these as a separate data set.

On to `COc1ccc(C2(Cc3c(Cl)cncc3Cl)C(=O)c3ccccc3C2=O)cc1OC1CCCC1`, for which, at Phosphodiesterase 4 [1], the Ki (as a rule, a measure of affinity in units of concentration, obtained from inhibition or displacement) is recorded as 1700 nM. In addition, the IC50 (commonly the concentration that inhibits the measured activity by half) against Phosphodiesterase 4 [2] came out at 3000 nM.

With `COc1ccc(C2(Cc3ccncc3)C(=O)c3ccc(OCC(=O)O)cc3C2=O)cc1OC1CCCC1` (stereo unspecified), the Ki on Phosphodiesterase 4 [1] worked out at 20 nM. This compound also displayed an IC50 against Phosphodiesterase 4 [2] of 50 nM.

Turning to `COc1ccc(C2(Cc3ccncc3)C(=O)c3ccc(OC(=O)N4CCC(N5CCCCC5)CC4)cc3C2=O)cc1OC1CCCC1` (stereo unspecified), the Ratio with Canis familiaris [3] was determined as 0. At Phosphodiesterase 4 [1], this compound gave a Ki of 20 nM. On Phosphodiesterase 4 [2], the IC50 came to 30 nM. Also, in [4], the ED50 (usually the midpoint of the dose-response relation) was 15 mg/kg.

Compound `COc1ccc(C2(Cc3ccncc3)C(O)c3ccccc3C2O)cc1OC1CCCC1` (stereo unspecified) displayed a Ki on Phosphodiesterase 4 [1] greater than 10000 nM. The IC50 on Phosphodiesterase 4 [2] was greater than 10000 nM.

`CCOc1ccc2c(c1)C(=O)C(Cc1ccncc1)(c1ccc(OC)c(OC3CCCC3)c1)C2=O` (stereo unspecified) returned a Ki on Phosphodiesterase 4 [1] of 20 nM. The IC50 on Phosphodiesterase 4 [2] is reported as 12 nM.

On Phosphodiesterase 4 [1], `COc1ccc(C2(Cc3ccc(O)cc3)C(=O)c3ccccc3C2=O)cc1OC1CCCC1` had a Ki of 260 nM. The compound also registered an IC50 against Phosphodiesterase 4 [2] of 70 nM.

On Phosphodiesterase 4 [1], `COc1ccc(C2(Cc3ccncc3)Cc3ccccc3C2)cc1OC1CCCC1` had a Ki of 1600 nM. In addition, the IC50 at Phosphodiesterase 4 [2] stood at 750 nM.

On Phosphodiesterase 4 [1], `COc1ccc(C2(Cc3ccncc3)C(=O)c3ccc(O)cc3C2=O)cc1OC1CCCC1` (stereo unspecified) came in with a Ki of 45 nM. At Phosphodiesterase 4 [2], this compound gave an IC50 of 100 nM.

Regarding `COc1ccc(C2(Cc3ccncc3)C(=O)c3ccccc3C2=O)cc1OC1CCCC1`, the figures for the IC50 in the assay on PBMC and against Phosphodiesterase 4 [2] were 200 nM and 30 nM, respectively. The Ki at Phosphodiesterase 4 [1] is reported as 10 nM. Also, the inhibition (usually the drop in the measured response relative to a control, in per cent) in [5] is 0%.

On Phosphodiesterase 4 [1], `COc1ccc(C2(Cc3ccncc3)C(=O)c3ccc(OCc4ccccc4)cc3C2=O)cc1OC1CCCC1` (stereo in doubt; (+)-18) came in with a Ki of 20 nM. The same compound had an IC50 at Phosphodiesterase 4 [2] of 30 nM.

`COc1ccc(C2(Cc3ccncc3)C(=O)c3ccc(OCc4ccccc4)cc3C2=O)cc1OC1CCCC1` (single isomer, unassigned; (+)) [listing 1 of 2 here] showed an inhibition in assay [5] of 40%.

Regarding `COc1ccc(C2(Cc3ccncc3)C(=O)c3ccc(OCc4ccccc4)cc3C2=O)cc1OC1CCCC1` (single isomer, unassigned; (+)) [listing 2 of 2 here], the Ratio in the assay with Canis familiaris [6] and in the assay on Canis familiaris [3] was 0 throughout. The IC50 came to 200 nM with PBMC and 4 nM on Phosphodiesterase 4 [2]. The same compound gave a Ki at Phosphodiesterase 4 [1] of 20 nM.

For the compound `COc1ccc(C2C(=O)c3ccccc3C2=O)cc1OC1CCCC1`, the Ki at Phosphodiesterase 4 [1] is reported as greater than 10000 nM. On Phosphodiesterase 4 [2], the IC50 is listed as greater than 10000 nM.

For `COc1ccc([C@H](Cc2ccncc2)c2ccccc2)cc1OC1CCCC1` [CDP840], the Ratio with Canis familiaris [7] stood at 0. Also, the 50% effect level in [8] (ED50) was put at a dose of 25 mg/kg.

The compound `COc1ccc(C2(Cc3ccncc3)C(=O)c3ccc(OCc4ccncc4)cc3C2=O)cc1OC1CCCC1` (stereo unspecified) gave a Ki on Phosphodiesterase 4 [1] of 30 nM. Besides, the IC50 against Phosphodiesterase 4 [2] was 14 nM.

With `COc1ccc(C2(Cc3ccncc3)C(=O)c3ccc(OC4CCN(C)CC4)cc3C2=O)cc1OC1CCCC1` (stereo unspecified), on Phosphodiesterase 4 [1], the Ki is on record as 60 nM. The same compound had an IC50 at Phosphodiesterase 4 [2] of 30 nM.

For `COc1ccc(C2CNC(=O)C2)cc1OC1CCCC1` (stereo unspecified) [ROLIPRAM], the Ratio in the assay on Canis familiaris [9] is 1; with Canis familiaris [10], 2; with Canis familiaris [11], 2. The same compound had an IC50 in the assay on PBMC of 500 nM. In assay [12], this compound registered an ED50 of 8 mg/kg.

With `COc1ccc(C2(Cc3ccncc3)Cc3cc(OCc4ccccc4)ccc3C2=O)cc1OC1CCCC1` (stereo unspecified), the Ki on Phosphodiesterase 4 [1] is 60 nM. Moreover, the IC50 on Phosphodiesterase 4 [2] is 20 nM.

For `COc1ccc(C2(Cc3cc[n+]([O-])cc3)C(=O)c3ccccc3C2=O)cc1OC1CCCC1`, the Ki on Phosphodiesterase 4 [1] came to 20 nM. In addition, the IC50 at Phosphodiesterase 4 [2] was determined as 50 nM.

With `COc1ccc(C2(Cc3ccccc3)C(=O)c3ccccc3C2=O)cc1OC1CCCC1`, the Ki on Phosphodiesterase 4 [1] is 2300 nM. On Phosphodiesterase 4 [2], this compound registered an IC50 of 500 nM.

As to `COc1ccc(C2(Cc3ccncc3)C(=O)c3ccc(OCc4ccccc4)cc3C2=O)cc1OC1CCCC1` (stereo in doubt; (+)-17), the Ki on Phosphodiesterase 4 [1] is on record as 20 nM. At Phosphodiesterase 4 [2], this compound displayed an IC50 of 6 nM.
